SIRT5 inh = SIRT5 desuccinylase inhibitors, primary screen, biochemical, fluorescence imaging, single point, set 5. NAD-dependent protein deacylase sirtuin-5, mitochondrial (Homo sapiens), Q9NXA8. Purified SirT5, succinyl-peptide AMC, trypsin-coupled fluorescence. inhibition, % at 15 µM. 330,000 compounds, 1.1% hits. AID 652115, 2013; in the data active = inhibition above about 15%
Target sequence (Q9NXA8 whole entry, looked up): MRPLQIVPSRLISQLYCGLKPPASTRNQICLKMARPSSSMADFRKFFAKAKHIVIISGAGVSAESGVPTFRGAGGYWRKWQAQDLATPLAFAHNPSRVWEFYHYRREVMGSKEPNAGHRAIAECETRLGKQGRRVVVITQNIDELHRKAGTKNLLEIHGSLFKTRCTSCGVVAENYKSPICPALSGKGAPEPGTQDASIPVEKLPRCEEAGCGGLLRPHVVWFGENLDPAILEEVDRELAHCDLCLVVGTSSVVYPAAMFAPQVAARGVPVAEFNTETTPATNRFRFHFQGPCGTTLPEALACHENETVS
FGF22 binding = binders of human FGF22 protein, primary screen, FGF22 synaptogenesis inhibitor project, biophysical, thermal shift, single point. Fibroblast growth factor 22 (Homo sapiens), Q9HCT0. recombinant FGF22 thermal shift, SYPRO orange fluorescence; percent of sucrose octasulfate shift, DMSO zero. activity (Tm shift, normalised), % at 9.99 µM. 340,000 compounds, 1.5% hits. AID 651658, 2012;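 active = mean Tm shift, scaled 0 neutral to 100 positive control, at about 1.3% or above, every replicate too, limit read from the data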
PGC1a acetyl inh = inhibitors of PGC1a acetylation signal, primary screen, cell-based, U2OS, AlphaScreen, inhibitor mode; AlphaScreen anti-acetyl-lysine; with virally co-expressed GCN5 acetyltransferase; inhibition, % at 15.6 µM; 350,000 compounds, 0.17% hits; AID 651687, 2012;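 active = every replicate shows inhibition of at least 40%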;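 also: 0% = neutral control wells and 100% = positive control wells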
ERAP1 inh = human ERAP1 aminopeptidase inhibitors, primary screen, biochemical, single point, plate reader; Endoplasmic reticulum aminopeptidase 1 (Homo sapiens), Q9NZ08; recombinant ERAP1, Leu-AMC fluorescence, 60 min; inhibition, % at 10.7 µM; 340,000 compounds, 0.15% hits; AID 652197, 2013;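 active = mean replicate inhibition of at least 30%, or all replicates individually reaching that 30% level; inactive = mean below 30% and not every replicate reaching it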;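 also: 0% = neutral control wells and 100% = L-leucinethiol positive control wells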
FN deposition inh = inhibitors of fibronectin matrix deposition, primary screen, AH1F cells, Alexa488-fibronectin fluorescence, plate reader; AH1F fibroblasts, overnight; inhibition, % at 12.6 µM; 350,000 compounds, 0.086% hits;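 active = mean inhibition across replicates of 30% or more, regardless of how many single replicates reach that level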;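 also: positive control wells lacked labelled fibronectin entirely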
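Test system: AH1F fibroblast monolayer depositing Alexa488-labelled fibronectin into matrix. Input: 10000 cells per well. Technique: fluorescence, ex 485 nm, em 525 nm. Buffer or medium: DMEM plus 2% serum, read in PBS. Timing: 1 h cell adhesion before compound, then overnight fibronectin incubation. Compound: single dose, pinned. Read-out basis: inhibition from reduced deposited-fibronectin fluorescence.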
* hit, by the source's call; . = no result given; ! = a repeat was not active. Only some compounds are listed: those with a hit (about 2.2% of all), similar ones and a draw of the others.

SMILES	SIRT5 inh	FGF22 binding	PGC1a acetyl inh	ERAP1 inh	FN deposition inh
CNC[C@H]1Oc2cc(C#Cc3ccccn3)ccc2S(=O)(=O)N([C@H](C)CO)C[C@H]1C	0	0	5	1	.
Cc1cccc(C)c1-n1c(SCC(=O)Nc2ccc(C(=O)O)cc2)nnc1-c1cccc(S(=O)(=O)N(C)C)c1	0	43*	.	-4	-5
CS(=O)(=O)N(CC(=O)Nc1ccccc1C(=O)N1CCOCC1)c1ccc2c(c1)OCO2	.	.	-17	.	.
CCCNC(=O)N(C)C[C@@H]1Oc2cc(C3=CCCC3)ccc2S(=O)(=O)N([C@@H](C)CO)C[C@H]1C	0	0	-18	8	.
C[C@@H]1CN([C@@H](C)CO)C(=O)c2cc(NS(=O)(=O)c3ccc(Cl)cc3)ccc2O[C@H]1CN(C)Cc1ccc(Oc2ccccc2)cc1	17*	-1	7	-2	.
CCCNC(=O)C[C@H]1C[C@H]2c3cc(NS(C)(=O)=O)ccc3O[C@H]2[C@@H](CO)O1	-4	0	1	1	-34
Cc1ccc(S(=O)(=O)Oc2ccccc2-c2ccccc2)cc1	.	43*	-14	2	-7
O=C(N/N=C/c1ccsc1)C1CC1	-3	43*	7	0	-1
COC(=O)C1CN(C(=O)COc2ccc(C)cc2)c2ccccc2O1 (stereo not given)	35*	0	-3	1	6
Cc1noc(C)c1NC(=O)N(C)C[C@H]1Oc2ccc(NS(=O)(=O)c3ccc(F)cc3)cc2C(=O)N([C@@H](C)CO)C[C@@H]1C	0	0	0	-2	.
COc1ccc(NC(=O)N(C)C[C@H]2OCCCC[C@H](C)Oc3ccc(NC(=O)CCC(F)(F)F)cc3C(=O)N([C@@H](C)CO)C[C@@H]2C)cc1	5	0	-1	0	.
C[C@H]1CN([C@@H](C)CO)S(=O)(=O)c2ccc(C#CC3(O)CCCC3)cc2O[C@@H]1CN(C)C(=O)c1cccnc1	0	0	-9	-2	.
COc1ccccc1C#Cc1ccc2c(c1)[C@@H]1[C@@H](CCN1C(=O)c1cccc(F)c1)[C@H](CO)N2	18*	.	.	0	-19
CN(CC(=O)O)S(=O)(=O)c1ccc2c(c1)n(C)c(=O)c(=O)n2C	1	44*	12	1	-3
CS(=O)(=O)Nc1ccc2c(c1)[C@@H]1C[C@H](CC(=O)NCC3CC3)O[C@H](CO)[C@@H]1O2	-3	0	0	1	.
Cc1ccc(NC(=S)N(Cc2ccc(Br)cc2)Cc2ccc(C(=O)O)cc2)cc1C	1	43*	-2	7	-6
C[C@@H]1CN([C@@H](C)CO)C(=O)CCCn2nncc2CO[C@H]1CN(C)C(=O)C1CCCCC1	29*!	0	-2	-5	11
CC(C)NC(=O)Nc1ccc2c(c1)C(=O)N([C@@H](C)CO)C[C@@H](C)[C@@H](CN(C)Cc1ccccc1)O2	-3	0	-5	-1	.
CC(C)NC(=O)Nc1ccc2c(c1)C(=O)N([C@@H](C)CO)C[C@H](C)[C@@H](CN(C)C)OCCCC[C@H](C)O2	4	0	2	4	3
CC(C)C(=O)NN(C(=O)c1ccccc1)c1ccccc1	7	0	.	5	12
C[C@H](CO)N1C[C@H](C)[C@H](CN(C)Cc2ccc(Oc3ccccc3)cc2)Oc2ccc(NS(=O)(=O)c3ccccc3)cc2C1=O	14	0	10	-4	.
O=C(/C=C/NNC(=O)c1ccccc1)c1ccc(Br)cc1	.	.	15	.	.
CC(C)(C)Nc1nc2cc([N+](=O)[O-])ccc2o1	-2	0	.	.	-6
NS(=O)(=O)c1ccc(NCC2COc3ccccc3O2)c([N+](=O)[O-])c1 (stereo not given)	0	43*	6	1	0
Cc1ccccc1P(=O)(c1ccccc1)c1ccccc1C	.	44*	.	5	2
CCOC(=O)C1=C(C)NC(C)=C(C(=O)OCC)C1C(=O)OCC(=O)N1CCC(C)CC1	.	43*	-5	-1	3
